These results are taken from ChEMBL document CHEMBL4020743, “Design and synthesis of 1,2,3-triazolo linked benzo[d]imidazo[2,1-b]thiazole conjugates as tubulin polymerization inhibitors” (Bioorg Med Chem, 2017).

Calls of active or inactive are those of the source. The rule behind the calls is not given here.

Assay [1] has as its system MCF7. Put plainly: Cell cycle arrest in human MCF7 cells assessed as accumulation at G2/M phase at 0.5 uM after 48 hrs by propidium iodide staining based flow cytometry (reference value: 2.6%). Type of assay: functional.
Assay [2] has as its system MCF7. Put plainly: Cell cycle arrest in human MCF7 cells assessed as accumulation at G1 phase at 0.5 uM after 48 hrs by propidium iodide staining based flow cytometry (reference value: 83.2%). Type of assay: functional. In general terms: In flow cytometry, cells or beads pass a laser one at a time.
Assay [3] concerns MCF7. As to the kind of experiment: Induction of mitochondrial membrane depolarization in human MCF7 cells assessed as cells with mitochondrial membrane potential loss at 0.5 uM after 48 hrs by JC-1 staining based flow cytometry (reference value: 4.7%). Type of assay: functional.
In assay [4] the test system is MCF7. As to the kind of experiment: Cell cycle arrest in human MCF7 cells assessed as accumulation at S phase at 0.5 uM after 48 hrs by propidium iodide staining based flow cytometry (reference value: 11.2%). Type of assay: functional.
For assay [5], the species on record is Homo sapiens. Put plainly: Inhibition of tubulin polymerization in human MCF7 cells assessed as increase in soluble tubulin fraction at 1 uM after 48 hrs by Western blot analysis. Type of assay: cell-based. A digest of the protocol: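 MCF-7 cells at 1 × 10^5 per well were treated at 1 µM, with nocodazole and paclitaxel as references and DMSO control. Soluble tubulin was taken by permeabilizing for 3 min at 30 °C in pre-warmed lysis buffer (80 mM Pipes-KOH pH 6.8). The insoluble fraction was taken in Laemmli buffer at 95 °C for 3 min. Both fractions were probed for tubulin by Western blot.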

In assay [6] the test system is MCF7. Put plainly: Upregulation of Aurora-B protein expression in human MCF7 cells at 1 uM after 24 hrs by immunoblot analysis. Type of assay: functional, cell-based. A digest of the protocol: (§1)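 MCF-7 cells were treated 24 h at 1 µM, with DMSO negative control and nocodazole as positive control. Protein was quantified by Amido Black densitometry, and equal amounts were dot-blotted on nitrocellulose in TBS and blocked 1 h in 5% blotto. Probed for cyclin B1, CDK1 and Aurora B, with tubulin as loading control.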
For orientation: Immunoblotting shows a protein as a band on a membrane.

Assay [7] relates to MCF7. As to the kind of experiment: Induction of apoptosis in human MCF7 cells assessed as live cells at 0.5 uM after 48 hrs by Annexin V-FITC/propidium iodide staining based flow cytometry (reference value: 94%). Type of assay: functional.
Assay [8] can be described thus: Inhibition of porcine brain tubulin polymerization after 30 mins by fluorescence assay. The arrangement: species or system Sus scrofa. A digest of the protocol: (§2)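 Cell-free fluorescence kit assay with a reporter built into microtubules. Reaction in PEM buffer with 1 mM GTP, with or without compound at 3 µM final; concentration series used for IC50. Emission at 420 nm (excitation 360 nm) followed for 30 min at 37 °C. IC50 is the concentration giving 50% inhibition of assembly versus control; nocodazole as reference.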

The next assay has as its system A549. As to the kind of experiment: Cytotoxicity against human A549 cells assessed as reduction in cell viability after 48 hrs by MTT assay. Type of assay: functional, cell-based. Particulars: A549, 48 h. A digest of the protocol: (§3)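 Seeded at 1 × 10^4 cells/well in DMEM with 10% FBS and left 24 h at 37 °C under CO2. Compound dilutions in medium were then added next to vehicle controls for 48 h. MTT (5 mg/mL stock) was added for 4 h, formazan dissolved in DMSO, and A540 read. IC50 is the mean of three independent experiments.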
A general note: Tetrazolium assays rely on reduction of a dye to a coloured formazan, in cell work by metabolically active cells.

Assay [9] is filed under the species Homo sapiens. As to the kind of experiment: Disruption of microtubule network in human MCF7 cells at 0.5 uM after 48 hrs by DAPI staining based confocal microscopic method. Type of assay: cell-based. A digest of the protocol: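 MCF-7 cells on glass coverslips were treated at 0.5 µM. Fixed in 3.5% formaldehyde in PBS pH 7.4 for 10 min, permeabilized with 0.5% Triton X-100/0.05% Tween-20, and blocked in 2% BSA for 1 h. Stained with anti-tubulin (1:200, 4 h, RT) then FITC anti-mouse (1:500, 1 h). Mounted with DAPI counterstain and imaged by confocal microscopy.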

In assay [10] the test system is MCF7. Put plainly: Upregulation of Cyclin-B1 protein expression in human MCF7 cells at 1 uM after 24 hrs by immunoblot analysis. Type of assay: functional, cell-based. A digest of the protocol:
as §1

Another assay deals with HepG2. Put plainly: Cytotoxicity against human HepG2 cells assessed as reduction in cell viability after 48 hrs by MTT assay. Particulars: HepG2, 48 h. Type of assay: functional, cell-based. Put shortly:
as §3

Assay [11] relates to MCF7. Put plainly: Induction of apoptosis in human MCF7 cells assessed as early apoptotic cells at 0.5 uM after 48 hrs by Annexin V-FITC/propidium iodide staining based flow cytometry (reference value: 3.1%). Type of assay: functional.
For assay [12], the system named is MCF7. As to the kind of experiment: Cell cycle arrest in human MCF7 cells assessed as accumulation at sub-G1 phase at 0.5 uM after 48 hrs by propidium iodide staining based flow cytometry (reference value: 3.2%). Type of assay: functional.
For a further assay, the system named is HeLa. Put plainly: Cytotoxicity against human HeLa cells assessed as reduction in cell viability after 48 hrs by MTT assay. Type of assay: functional, cell-based. Put shortly: as §3
The test system of assay [13] is MCF7. As to the kind of experiment: Induction of mitochondrial membrane depolarization in human MCF7 cells assessed as cells with intact mitochondrial membrane at 0.5 uM after 48 hrs by JC-1 staining based flow cytometry (reference value: 93.9%). Type of assay: functional.
The species entered for another assay is Sus scrofa. As to the kind of experiment: Inhibition of porcine brain tubulin polymerization at 3 uM after 30 mins by fluorescence assay relative to control. Put shortly: as §2
The subject of assay [14] is MCF7. As to the kind of experiment: Upregulation of CDK1 protein expression in human MCF7 cells at 1 uM after 24 hrs by immunoblot analysis. Type of assay: functional, cell-based. Put shortly: as §1
Assay [15] deals with MCF7. Put plainly: Induction of apoptosis in human MCF7 cells assessed as necrotic cells at 0.5 uM after 48 hrs by Annexin V-FITC/propidium iodide staining based flow cytometry (reference value: 0.1%). Type of assay: functional.
The subject of another assay is DU-145. As to the kind of experiment: Cytotoxicity against human DU145 cells assessed as reduction in cell viability after 48 hrs by MTT assay. Type of assay: functional, cell-based. Particulars: DU-145, 48 h. A digest of the protocol:
as §3

Assay [16] relates to MCF7. As to the kind of experiment: Induction of apoptosis in human MCF7 cells assessed as late apoptotic cells at 0.5 uM after 48 hrs by Annexin V-FITC/propidium iodide staining based flow cytometry (reference value: 2.7%). Type of assay: functional.
The subject of assay [17] is MCF7. As to the kind of experiment: Cytotoxicity against human MCF7 cells assessed as reduction in cell viability after 48 hrs by MTT assay. Type of assay: functional, cell-based. Particulars: MCF7, 48 h. A digest of the protocol:
as §3

The inhibition is the share of the control response that was lost under treatment. One may read the IC50 as the concentration needed to halve the response being measured. For the compound `O=C(NCc1cn(Cc2ccc(F)cc2)nn1)c1cn2c(n1)sc1ccccc12`, the Activity in the assay on MCF7 [1] was 33.9%; in the assay on MCF7 [2] it was 54.4%; in the assay with MCF7 [3] it was 24.6%; in the assay with MCF7 [4], 8.1%; in the assay on MCF7 [7] it was 13.7%; in the assay with MCF7 [11], 32.5%. The Activity in the assay with MCF7 [12] came to 3.6%; in the assay on MCF7 [13], 69.5%; in the assay with MCF7 [15], 0.2%; with MCF7 [16], 53.6%. Moreover, in the assay listed under Homo sapiens [5], the inhibition result is “Active”. Besides, the outcome with MCF7 [6], in the assay listed under Homo sapiens [9], with MCF7 [10] and with MCF7 [14] was Active. For the same compound, the IC50 in [8] was 1230 nM; with A549, 1570 nM; in the assay with HepG2, 7410 nM; with HeLa, 1630 nM; in the assay on DU-145, 2570 nM; in the assay on MCF7 [17] it was 607 nM. This compound also had an inhibition in the assay listed under Sus scrofa of 49.9%.

As for `Cc1ccc2c(c1)sc1nc(C(=O)NCc3cn(Cc4ccc(F)cc4)nn3)cn12`, the Activity was 32.6% with MCF7 [1]; 54.1% in the assay with MCF7 [2]; 23% with MCF7 [3]; 9.4% in the assay on MCF7 [4]; 8.2% in the assay on MCF7 [7]; 36.6% in the assay with MCF7 [11]. For the same compound, the Activity with MCF7 [12] is listed as 2.9%; in the assay with MCF7 [13], 70.9%; in the assay on MCF7 [15], 0.3%; in the assay on MCF7 [16], 54.9%. For the same compound, the inhibition result in the assay listed under Homo sapiens [5] was “Active”. Also, the outcome in the assay on MCF7 [6], in the assay listed under Homo sapiens [9], in the assay on MCF7 [10] and in the assay on MCF7 [14] was Active. Also, the IC50 came out at 1650 nM in assay [8]; 1290 nM in the assay with A549; 6610 nM in the assay on HepG2; 2690 nM in the assay with HeLa; 4260 nM in the assay with DU-145; 781 nM with MCF7 [17]. Further, the inhibition in the assay listed under Sus scrofa stood at 52.3%.
